Measurements reported in ChEMBL document CHEMBL1926595, “Design and synthesis of 4,6-substituted-(diaphenylamino)quinazolines as potent EGFR inhibitors with antitumor activity” (Bioorg Med Chem, 2012).

Columns and labels:
[1] = biological target: Epidermal growth factor receptor (Homo sapiens, UniProt P00533); experiment: Inhibition of EGFR expressed in baculovirus infected Sf9 cells assessed as inhibition of autophosphorylation preincubated for 10 mins measured after 1 hr by DELFIA/Time-Resolved Fluorometry
Epidermal growth factor receptor, sequence (P00533 whole entry): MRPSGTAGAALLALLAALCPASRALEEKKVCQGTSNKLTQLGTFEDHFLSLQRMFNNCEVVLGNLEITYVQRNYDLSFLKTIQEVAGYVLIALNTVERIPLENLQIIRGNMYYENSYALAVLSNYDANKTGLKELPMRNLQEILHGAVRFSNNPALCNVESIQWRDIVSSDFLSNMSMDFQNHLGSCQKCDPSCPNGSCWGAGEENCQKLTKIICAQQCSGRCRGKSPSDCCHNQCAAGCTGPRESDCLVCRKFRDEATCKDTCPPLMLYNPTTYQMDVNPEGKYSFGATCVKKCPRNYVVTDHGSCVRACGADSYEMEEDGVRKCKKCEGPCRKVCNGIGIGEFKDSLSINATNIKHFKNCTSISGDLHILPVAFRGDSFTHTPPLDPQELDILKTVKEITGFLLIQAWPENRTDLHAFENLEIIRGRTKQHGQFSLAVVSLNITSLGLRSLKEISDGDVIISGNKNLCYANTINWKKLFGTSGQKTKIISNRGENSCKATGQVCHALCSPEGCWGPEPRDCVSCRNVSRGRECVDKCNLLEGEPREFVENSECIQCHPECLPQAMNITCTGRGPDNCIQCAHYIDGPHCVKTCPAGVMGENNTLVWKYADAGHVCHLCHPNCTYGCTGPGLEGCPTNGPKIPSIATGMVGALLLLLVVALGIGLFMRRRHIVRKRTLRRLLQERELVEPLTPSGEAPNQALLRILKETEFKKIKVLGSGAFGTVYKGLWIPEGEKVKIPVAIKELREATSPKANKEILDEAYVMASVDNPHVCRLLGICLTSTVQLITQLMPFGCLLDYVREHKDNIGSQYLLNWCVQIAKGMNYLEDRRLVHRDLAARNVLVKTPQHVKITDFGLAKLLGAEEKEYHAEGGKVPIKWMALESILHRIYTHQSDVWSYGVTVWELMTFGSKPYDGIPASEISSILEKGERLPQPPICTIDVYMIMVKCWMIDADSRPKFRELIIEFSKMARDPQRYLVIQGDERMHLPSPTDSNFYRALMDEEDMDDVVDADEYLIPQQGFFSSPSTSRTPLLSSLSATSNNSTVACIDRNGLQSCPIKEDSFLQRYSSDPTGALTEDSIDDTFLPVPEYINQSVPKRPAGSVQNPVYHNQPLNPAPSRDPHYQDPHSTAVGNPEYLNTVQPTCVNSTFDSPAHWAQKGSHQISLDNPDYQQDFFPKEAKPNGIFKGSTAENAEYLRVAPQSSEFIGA

HepG2 [2] = experiment: Antiproliferative activity against human HepG2 cells after 48 hrs by MTT assay; format: functional, cell-based; conditions: HepG2, 48 h
In short: (§1)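 Cells were seeded at 7 × 10³ per well and, after 24 h, exposed while growing exponentially to a range of concentrations for 48 h. MTT (5 mg/mL stock in PBS) was added for 6 h, followed by 10% SDS in 0.01 N HCl for a further 4 h at 37 °C, then absorbance read at 570 nm. Survival was taken as % of untreated cells. IC50 came from 6-well replicates in at least two independent experiments.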

[3] = Antiproliferative activity against human A16-F10 cells after 48 hrs by MTT assay; format: functional, cell-based; conditions: A16-F10, 48 h; in short: as §1
HepG2 [4] = experiment: Induction of apoptosis in human HepG2 cells assessed as apoptotic cells at 2 uM after 3 days using annexin-V/PI double staining by flow cytometry (reference value: 0.98%); format: functional
HepG2 [5] = experiment: Induction of apoptosis in human HepG2 cells after 3 days using annexin-V/PI double staining by flow cytometry; format: functional, cell-based
HepG2 [6] = experiment: Induction of apoptosis in human HepG2 cells assessed as apoptotic cells at 1 uM after 3 days using annexin-V/PI double staining by flow cytometry (reference value: 0.98%); format: functional

COc1ccccc1CNc1ccc2ncnc(Nc3cccc(Cl)c3)c2c1
IC50 [1]: 13.9 µM | IC50 (HepG2 [2]): 9.85 µM | IC50 [3]: 14.8 µM

C#Cc1cccc(Nc2ncnc3cc(OCCOC)c(OCCOC)cc23)c1 [ERLOTINIB]
IC50 [3]: 0.02 µM

Clc1ccccc1CNc1ccc2ncnc(Nc3cccc(Br)c3)c2c1
IC50 (HepG2 [2]): 1.82 µM | IC50 [3]: 3.74 µM

Oc1ccccc1CNc1ccc2ncnc(Nc3cccc(Br)c3)c2c1
IC50 [1]: 3.22 µM | IC50 (HepG2 [2]): 1.26 µM | IC50 [3]: 1.87 µM

Oc1ccccc1CNc1ccc2ncnc(Nc3cccc(Cl)c3)c2c1
IC50 [1]: 3.54 µM | IC50 (HepG2 [2]): 2.08 µM | IC50 [3]: 3.18 µM

Brc1cccc(Nc2ncnc3ccc(NCc4ccccc4Br)cc23)c1
IC50 (HepG2 [2]): 2.76 µM | IC50 [3]: 4.38 µM

COc1ccccc1CNc1ccc2ncnc(Nc3cccc(Br)c3)c2c1
IC50 [1]: 11.2 µM | IC50 (HepG2 [2]): 8.82 µM | IC50 [3]: 12.5 µM

Clc1cccc(Nc2ncnc3ccc(NCc4ccc(Br)cc4)cc23)c1
IC50 [1]: 5.67 µM | IC50 (HepG2 [2]): 3.81 µM | IC50 [3]: 4.01 µM

COc1ccc(CNc2ccc3ncnc(Nc4cccc(Cl)c4)c3c2)cc1
IC50 (HepG2 [2]): 5.26 µM | IC50 [3]: 8.43 µM

Brc1ccc(CNc2ccc3ncnc(Nc4cccc(Br)c4)c3c2)cc1
IC50 [1]: 3.13 µM | IC50 (HepG2 [2]): 1.41 µM | IC50 [3]: 2.21 µM

Fc1ccc(CNc2ccc3ncnc(Nc4cccc(Br)c4)c3c2)cc1
IC50 (HepG2 [2]): 1.77 µM | IC50 [3]: 2.09 µM

Clc1cccc(Nc2ncnc3ccc(NCc4ccccc4Cl)cc23)c1
IC50 (HepG2 [2]): 5.33 µM | IC50 [3]: 7.12 µM

Clc1cccc(Nc2ncnc3ccc(NCc4ccccc4Br)cc23)c1
IC50 (HepG2 [2]): 4.17 µM | IC50 [3]: 5.83 µM

COc1ccc(CNc2ccc3ncnc(Nc4cccc(Br)c4)c3c2)cc1
IC50 (HepG2 [2]): 5.43 µM | IC50 [3]: 10.4 µM

Oc1ccc(CNc2ccc3ncnc(Nc4cccc(Br)c4)c3c2)cc1
Activity (HepG2 [4]): 54.2% | Activity (HepG2 [5]): Dose-dependent effect | IC50 (HepG2 [2]): 0.28 µM | Activity (HepG2 [6]): 20.8% | IC50 [3]: 0.59 µM

Fc1ccc(CNc2ccc3ncnc(Nc4cccc(Cl)c4)c3c2)cc1
IC50 (HepG2 [2]): 2.69 µM | IC50 [3]: 2.95 µM

Clc1ccc(CNc2ccc3ncnc(Nc4cccc(Br)c4)c3c2)cc1
IC50 [1]: 1.64 µM | IC50 (HepG2 [2]): 0.92 µM | IC50 [3]: 1.82 µM

Clc1ccc(CNc2ccc3ncnc(Nc4cccc(Cl)c4)c3c2)cc1
IC50 [1]: 4.41 µM | IC50 (HepG2 [2]): 1.78 µM | IC50 [3]: 2.67 µM

Oc1ccc(CNc2ccc3ncnc(Nc4cccc(Cl)c4)c3c2)cc1
IC50 [1]: 1.87 µM | IC50 (HepG2 [2]): 1.52 µM | IC50 [3]: 1.58 µM
